Laboratory results from PMC8717676 (The Journal of nutritional biochemistry, 2011).
“And” between values parts separate entries of the source, which are not always exact repeats. Equal values may be shown once. Read-outs that look alike come from different tables or passages of the source.

Columns and labels:
[1] = target: NDH-2 (alternative NADH dehydrogenase) (Escherichia coli, UniProt P00393); test: NDH-2 NADH oxidase activity in membrane vesicles of strain BA14; format: biochemical, E. coli
NDH-2 (alternative NADH dehydrogenase), sequence (P00393 whole entry): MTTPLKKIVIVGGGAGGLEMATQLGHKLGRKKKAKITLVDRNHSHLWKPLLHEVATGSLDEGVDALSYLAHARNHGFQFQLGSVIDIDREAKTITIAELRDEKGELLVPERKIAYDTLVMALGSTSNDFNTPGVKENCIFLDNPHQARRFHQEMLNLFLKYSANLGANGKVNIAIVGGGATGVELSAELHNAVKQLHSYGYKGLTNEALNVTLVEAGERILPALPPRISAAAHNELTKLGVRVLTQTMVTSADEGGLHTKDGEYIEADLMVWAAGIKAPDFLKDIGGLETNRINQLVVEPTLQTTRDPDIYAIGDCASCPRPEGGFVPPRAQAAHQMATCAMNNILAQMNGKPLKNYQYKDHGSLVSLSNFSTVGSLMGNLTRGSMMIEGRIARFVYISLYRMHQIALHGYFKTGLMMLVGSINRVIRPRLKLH

NDH-1 (Complex I) = NDH-1 (Complex I) (Escherichia coli, UniProt P31979); test: NDH-1 NADH oxidase activity in membrane vesicles; format: biochemical, E. coli; conditions: for NDH-1 Deamino-NADH oxidase Maximum inhibition: strain 1100 membranes
F1-ATPase = F1-ATPase (Escherichia coli, UniProt P0ABA6+P0ABB0+P0ABB4); test: ATP hydrolysis by purified F1-ATPase, colorimetric phosphate release; format: biochemical, E. coli; conditions: for IC50: read-out: F1-ATPase Activity IC50
F1-ATPase, sequence (P0A6E6 2-139): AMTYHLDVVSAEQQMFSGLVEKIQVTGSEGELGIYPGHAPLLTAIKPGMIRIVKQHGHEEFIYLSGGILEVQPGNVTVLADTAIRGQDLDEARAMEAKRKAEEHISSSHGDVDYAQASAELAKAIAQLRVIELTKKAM
F1-ATPase, sequence (P0ABB4 2-460): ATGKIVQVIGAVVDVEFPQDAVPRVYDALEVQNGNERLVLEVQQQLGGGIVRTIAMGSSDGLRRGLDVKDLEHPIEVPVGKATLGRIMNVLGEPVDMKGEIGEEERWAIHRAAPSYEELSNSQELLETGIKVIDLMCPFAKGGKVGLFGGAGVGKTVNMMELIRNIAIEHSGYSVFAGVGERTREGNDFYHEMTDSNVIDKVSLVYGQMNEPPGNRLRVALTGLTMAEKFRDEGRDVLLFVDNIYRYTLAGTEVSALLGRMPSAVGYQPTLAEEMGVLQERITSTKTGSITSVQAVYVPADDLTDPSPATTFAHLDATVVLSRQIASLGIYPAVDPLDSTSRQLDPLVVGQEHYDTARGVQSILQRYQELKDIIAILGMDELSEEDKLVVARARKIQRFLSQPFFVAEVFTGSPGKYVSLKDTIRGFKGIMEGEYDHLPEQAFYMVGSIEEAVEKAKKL
F1-ATPase, sequence (P0ABB0 whole entry): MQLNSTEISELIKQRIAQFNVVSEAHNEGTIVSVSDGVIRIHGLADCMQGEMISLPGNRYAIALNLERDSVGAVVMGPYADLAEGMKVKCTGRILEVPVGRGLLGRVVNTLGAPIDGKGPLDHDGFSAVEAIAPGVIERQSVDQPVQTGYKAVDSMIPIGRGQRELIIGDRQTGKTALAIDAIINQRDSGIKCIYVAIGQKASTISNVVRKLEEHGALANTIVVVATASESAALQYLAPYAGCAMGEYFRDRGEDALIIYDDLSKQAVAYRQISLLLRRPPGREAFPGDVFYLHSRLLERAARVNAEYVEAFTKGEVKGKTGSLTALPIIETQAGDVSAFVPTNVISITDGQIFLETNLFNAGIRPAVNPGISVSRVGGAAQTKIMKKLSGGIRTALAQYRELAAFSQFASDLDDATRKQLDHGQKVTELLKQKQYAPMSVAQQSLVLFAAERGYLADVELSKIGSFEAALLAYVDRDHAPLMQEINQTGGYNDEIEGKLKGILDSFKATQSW
F1-ATPase, sequence (P0ABA4 whole entry, further chain): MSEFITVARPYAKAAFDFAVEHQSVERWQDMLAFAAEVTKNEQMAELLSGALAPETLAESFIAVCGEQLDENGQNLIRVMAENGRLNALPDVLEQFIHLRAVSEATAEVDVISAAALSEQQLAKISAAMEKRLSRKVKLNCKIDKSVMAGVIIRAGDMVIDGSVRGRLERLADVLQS
F1-ATPase, sequence (P0ABA6 whole entry): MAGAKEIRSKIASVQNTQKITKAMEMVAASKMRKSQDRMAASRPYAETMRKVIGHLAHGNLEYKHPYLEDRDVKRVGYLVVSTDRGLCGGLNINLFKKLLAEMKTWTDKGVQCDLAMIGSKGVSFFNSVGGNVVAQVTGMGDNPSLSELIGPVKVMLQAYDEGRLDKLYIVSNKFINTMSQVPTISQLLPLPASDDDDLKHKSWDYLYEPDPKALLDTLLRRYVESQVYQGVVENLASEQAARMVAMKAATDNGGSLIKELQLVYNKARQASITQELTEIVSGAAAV

[2] = target: membrane-bound F1Fo-ATPase (Escherichia coli, UniProt P0ABA6+P0ABB0+P0ABB4); test: ATP hydrolysis by membrane vesicles; format: biochemical, E. coli; conditions: for IC50: two replicates of 5-6 concentrations
[3] = tested on: ATP synthase from E. coli; conditions: cited from earlier work
[4] = tested on: rat liver mitochondrial ATP synthase; conditions: read-out: IC50, rat liver mitochondrial ATP synthase; cited from earlier work
[5] = tested on: superoxide production by NDH-1 and NDH-2; format: biochemical, E. coli
Procedure, shortened: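 E. coli membrane vesicles, prepared at pH 6.0, from strain MWC215 (no NDH-2) or BA14 (nuo deletion, no NDH-1); 200 μg in 0.2 ml of 50 mM MOPS pH 7.3 with 10 mM MgCl2. Preincubated 5 min with increasing test compound, then 5 μM MitoSOX plus 1.25 mM NADH added. Dark, 15 min, 30 °C; fluorescence 510/580 nm. Background controls: no NADH; SOD (150 units).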

[6] = membrane vesicles from wild type strain 1100
[7] = read-out: NDH-2 NADH oxidase IC50, strain BA14 membranes, 250 μM NADH
[8] = read-out: Membrane-bound ATPase Activity IC50, membrane vesicles from wild type strain 1100

Compound | NDH-2 NADH oxidase Maximum inhibition ([1]; strain BA14 membranes) | NDH-1 Deamino-NADH oxidase Maximum inhibition (NDH-1 (Complex I)) | F1-ATPase Activity Maximum inhibition (F1-ATPase) | IC50 (F1-ATPase) | Membrane-bound ATPase Activity Maximum inhibition [2, 6] | extent of inhibition of E. coli ATP synthase [3] | also measured
O=c1c(O)cc([C@H]2Oc3cc(O)cc(O)c3C[C@H]2O)cc2c([C@H]3Oc4cc(O)cc(O)c4C[C@H]3O)cc(O)c(O)c12 [TF1, theaflavin] | 75% | 95% | 85% | 4 µM | 85% |  | IC50 [1]: 3 µM; IC50 (NDH-1 (Complex I)): 45 µM; IC50 ([2]; Membrane-bound ATPase Activity IC50, membrane vesicles from wild type strain 1100): ~60 µM and 60 µM
O=C(O[C@@H]1Cc2c(O)cc(O)cc2O[C@@H]1c1cc(=O)c(O)c2c(O)c(O)cc([C@H]3Oc4cc(O)cc(O)c4C[C@H]3O)c2c1)c1cc(O)c(O)c(O)c1 [TF2A, theaflavin-3-gallate] | 95% | 95% | 90% | 3 µM | 95% |  | IC50 [1, 7]: 3.5 µM; IC50 [2, 8]: 20 µM
O=C(O[C@@H]1Cc2c(O)cc(O)cc2O[C@@H]1c1cc(O)c(O)c2c(=O)c(O)cc([C@H]3Oc4cc(O)cc(O)c4C[C@H]3O)cc12)c1cc(O)c(O)c(O)c1 [TF2B, theaflavin-3′-gallate] | 90% | 95% | 95% | 1.5 µM | 95% |  | IC50 [1, 7]: 2.5 µM; IC50 [2, 8]: 15 µM
NC12CC3CC(CC(C3)C1)C2 [amantidin] |  |  |  |  |  | complete inhibition | 
O=c1cc(-c2ccccc2)oc2cc(O)c(O)c(O)c12 [baicalein] |  |  |  |  |  | complete inhibition | 
Oc1cc(O)c2c(c1)O[C@H](c1ccc(O)c(O)c1)[C@H](O)C2 [epicatechin, (−) epicatechin] |  |  |  |  |  | complete inhibition | IC50 ([3]; read-out: IC50, E. coli ATP synthase): 4 mM
O=c1c(O)c(-c2ccc(O)cc2O)oc2cc(O)cc(O)c12 [morin] |  |  |  |  |  | complete inhibition | 
Oc1cc(O)cc(/C=C/c2ccc(O)c(O)c2)c1 [piceatannol] |  |  |  |  |  | complete inhibition | 
CC(N)C12CC3CC(CC(C3)C1)C2 (stereo not shown) [rimantadin] |  |  |  |  |  | complete inhibition | 
COc1cc(C2Oc3cc([C@H]4Oc5cc(O)cc(O)c5C(=O)[C@@H]4O)ccc3OC2CO)ccc1O (stereo partly shown) [silibinin] |  |  |  |  |  | complete inhibition | 
(−) epigallocatechin gallate [EGCG, reference compound] | 65% | 90% | 90% | 4.5 µM | 95% |  | IC50 [1, 7]: 20 µM; IC50 [4]: 17 µM; IC50 [2, 8]: ~30 µM and 30 µM
theaflavin-3,3′-digallate [TF3] |  |  |  |  |  |  | concentration at which superoxide production was completely eliminated ([5]; NADH oxidation by each dehydrogenase): about 15 μM; effect on superoxide production ([5]; added at levels in the range of the IC50 value): superoxide did not increase, but rather decreased
